According to article PMC6925334 (ACS chemical biology, 2019):

Experiments:
IRE1β* RNase = IRE1β* RNase (Homo sapiens, UniProt Q76MJ5); experiment: fluorescence-quenched XBP1 mini-substrate RNase assay, IRE1β*; type: biochemical
Procedure, shortened: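 Recombinant IRE1β* RNase cleaves a FRET-quenched XBP1 mini-substrate, monitored in real time as a fluorescence increase. Activation is tested at a low, mainly monomeric IRE1β* concentration and inhibition at a higher, dimer-containing concentration. Initial cleavage rates are compared with DMSO. IC50 values are mean ± SEM, n=3. Selectivity is the IRE1α* RNase IC50 divided by the IRE1β* RNase IC50.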

IRE1α* RNase = IRE1α* RNase (Homo sapiens, UniProt O75460); experiment: fluorescence-quenched XBP1 mini-substrate RNase assay, IRE1α*; type: biochemical; conditions: read-out: IRE1α RNase IC50, mean ± SEM, n=3
Chain of IRE1α* RNase (O75460 465-977 limits assumed): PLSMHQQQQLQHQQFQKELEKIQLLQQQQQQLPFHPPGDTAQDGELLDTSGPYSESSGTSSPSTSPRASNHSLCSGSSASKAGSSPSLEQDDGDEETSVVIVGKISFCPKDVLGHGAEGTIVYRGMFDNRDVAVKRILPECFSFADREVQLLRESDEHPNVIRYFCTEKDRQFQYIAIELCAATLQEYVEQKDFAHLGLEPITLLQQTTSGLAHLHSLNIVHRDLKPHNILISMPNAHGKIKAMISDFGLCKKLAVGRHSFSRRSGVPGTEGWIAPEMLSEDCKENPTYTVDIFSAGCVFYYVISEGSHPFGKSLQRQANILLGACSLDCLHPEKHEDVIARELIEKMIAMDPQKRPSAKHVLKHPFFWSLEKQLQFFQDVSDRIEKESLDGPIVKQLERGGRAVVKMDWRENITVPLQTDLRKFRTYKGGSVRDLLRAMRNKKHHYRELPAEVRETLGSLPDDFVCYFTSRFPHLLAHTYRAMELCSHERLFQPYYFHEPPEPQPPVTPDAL
Procedure, shortened: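 IRE1α* RNase activity was followed in vitro as the real-time rise in fluorescence on cleavage of a FRET-quenched XBP1 mini-substrate. IC50 was taken from inhibition curves, mean ± SEM, n=3. Selectivity is the IRE1α RNase IC50 divided by the IRE1β RNase IC50, for each inhibitor.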

Chain of IRE1β* RNase (Q76MJ5 452-926 limits assumed): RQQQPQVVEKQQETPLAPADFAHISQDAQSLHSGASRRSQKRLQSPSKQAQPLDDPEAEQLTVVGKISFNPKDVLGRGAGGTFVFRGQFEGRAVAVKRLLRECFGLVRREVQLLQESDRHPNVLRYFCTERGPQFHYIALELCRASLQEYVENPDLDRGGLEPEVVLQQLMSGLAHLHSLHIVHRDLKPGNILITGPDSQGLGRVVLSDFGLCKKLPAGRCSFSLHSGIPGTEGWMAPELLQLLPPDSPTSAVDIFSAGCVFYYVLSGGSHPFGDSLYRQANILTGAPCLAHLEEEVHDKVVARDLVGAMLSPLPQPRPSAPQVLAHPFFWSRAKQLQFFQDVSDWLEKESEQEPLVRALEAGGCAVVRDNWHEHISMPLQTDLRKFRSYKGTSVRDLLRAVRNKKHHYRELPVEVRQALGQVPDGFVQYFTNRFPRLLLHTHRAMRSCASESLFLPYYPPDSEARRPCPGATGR

Compound	effect on ability to cleave the XBP1 mini-substrate (IRE1β* RNase; High [IRE1β*] (RNase active dimer))	IRE1β RNase Selectivity (Fold) (IRE1β* RNase; IRE1α* RNase IC50 divided by IRE1β* RNase IC50)	IC50 (IRE1β* RNase; read-out: IRE1β RNase IC50, mean ± SEM, n=3, XBP1 mini-substrate) [nM]	IC50 (IRE1α* RNase) [nM]	rate of XBP1 mini-substrate cleavage relative to the apo form (IRE1β* RNase; Low [IRE1β*] (mainly monomeric), RNase activation) [fold]
Cc1ccc2c(NS(=O)(=O)c3ccccc3Cl)cccc2c1Oc1ncccc1-c1ccnc(N[C@H]2CCCNC2)n1 [compound 1]	almost complete loss in its ability to cleave the XBP1 mini-substrate	0.09	55 ± 5	5 ± 2.3	
O=C(Nc1c[nH]nc1-c1nc2ccc(CN3CCOCC3)cc2[nH]1)NC1CC1 [AT9283]					12
